Screening data from PubChem.
OX1R antag-1 = antagonists of human orexin 1 receptor (OX1R). Orexin/Hypocretin receptor type 1 (Homo sapiens), O43613. OX1R-expressing cells, FRET antagonist read-out. inhibition, % at 6.6 µM. 330,000 compounds, 1.8% hits; in the data active means inhibition mostly above about 38%, no sharp cut-off; inactive means mostly below about 40%;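 further: 0% = agonist challenge alone and 100% = reference antagonist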
Target sequence (O43613 whole entry, looked up): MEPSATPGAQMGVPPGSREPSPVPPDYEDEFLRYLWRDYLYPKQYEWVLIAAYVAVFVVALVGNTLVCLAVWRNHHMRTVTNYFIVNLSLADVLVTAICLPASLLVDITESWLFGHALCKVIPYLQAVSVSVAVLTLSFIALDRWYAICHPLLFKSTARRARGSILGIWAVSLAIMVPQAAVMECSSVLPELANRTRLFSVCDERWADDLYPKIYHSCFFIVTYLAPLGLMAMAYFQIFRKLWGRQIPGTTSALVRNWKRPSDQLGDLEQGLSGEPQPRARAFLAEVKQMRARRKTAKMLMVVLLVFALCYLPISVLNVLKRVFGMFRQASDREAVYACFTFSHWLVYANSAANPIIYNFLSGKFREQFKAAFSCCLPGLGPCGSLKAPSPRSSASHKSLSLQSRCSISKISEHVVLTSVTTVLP
TAAR1 ag = human TAAR1 agonists, primary screen, Fluo-8 calcium fluorescence, CHO RD-HGA16 cells | 360,000 compounds, 0.99% hits | Trace amine-associated receptor 1 (Homo sapiens), Q96RJ0 | vehicle wells 0%, saturating PEA agonist 100% | AID 624467, 2012 | activation, % at 3 µM;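 active means activation above the mean activation of all test compounds in the run plus 3 SD, cut at about 38% in these data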
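Test system: RD-HGA16 (CHO) cells co-expressing Gα16 and hTAAR1 | Doses: Single dose, 3 µM | Schedule: 17-24 h seeding, 75 min 37 °C dye, 30 min RT | Evaluation: % activation from peak over basal fluorescence ratio, DMSO-to-PEA scaled | Technique: Kinetic Fluo-8 calcium fluorescence | Benchmarks: Low control DMSO, high control PEA (EC100)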
CHO parental Ca = ATP-evoked calcium signal inhibitors, parental CHO, primary screen, counter-screen for OX1R antagonist project, cell-based, fluorescence, Fluo-8 calcium dye | inhibition, % at 5.6 µM | 330,000 compounds, 0.63% hits | parental CHO-K1, ATP-induced calcium, Fluo-8 fluorescence;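 active means inhibition above that plate's mean sample inhibition plus 3 SD, cut at about 26% in these data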;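 further: 0% = ATP-challenged DMSO wells and 100% = DMSO wells without ATP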
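Material: Parental CHO cells | Reagent: ATP | Compound dosing: Single nominal dose of 5.6 µM per compound | Detection: Intracellular calcium via Fluo-8 no-wash fluorescent dye | Read-out: % inhibition of ATP-induced calcium mobilization | Benchmarks: Low control ATP plus DMSO, high control DMSO only | Replicates: Singlicate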
OX1R antag-2 = OX1R (HCRTR1) antagonists, primary screen, fluorescence, CHO/OX1R cells, Fluo-8 calcium, orexin A; 330,000 compounds, 0.43% hits; inhibition, % at 5 µM; Orexin/Hypocretin receptor type 1 (Homo sapiens), O43613; Fluo-8 calcium fluorescence;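 active means inhibition above its plate's threshold, mean inhibition of all tested compounds on the plate plus 3 SD, cut at about 37% in these data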;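 further: 0% = orexin A challenge wells and 100% = SB-334867-A antagonist wells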
TAAR1 antag = human TAAR1 antagonists, primary screen, Fluo-8 calcium fluorescence, CHO RD-HGA16 cells | Trace amine-associated receptor 1 (Homo sapiens), Q96RJ0 | antagonist | inhibition, % at 3 µM | 360,000 compounds, 1.5% hits;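 active means inhibition above a per-plate cutoff, the mean inhibition of test compounds on that plate plus 3 SD, cut at about 49% in these data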;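 further: 0% = DMSO plus EC80 beta-PEA response and 100% = DMSO alone without agonist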
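Test system: CHO RD-HGA16 cells bearing hTAAR1 | Reagent: β-PEA, EC80 | Compound dosing: 3 µM, single point | Schedule: Dye loading 75 min at 37 °C, then 30 min room temperature | Signal: Calcium fluorescence with Fluo-8 | Evaluation: Percent inhibition of PEA-evoked calcium signal, max/basal emission ratio | Control set: DMSO-only wells and EC80 β-PEA-stimulated wells | Repeats: Singlicate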
GPR7 antag = GPR7 receptor antagonists, primary screen, cell-based, fluorescence, single concentration. inhibition, % at 4.4 µM. GPR7-expressing cells, fluorescence antagonist assay. AID 1861, 2009. 290,000 compounds, 1.1% hits; in the data active means inhibition above about 16%, passing the limit was not always enough;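 further: cells stimulated with the agonist NPW; 0% = agonist with vehicle and 100% = vehicle without agonist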
* marks the source's active call; other numbers are inactive results. Sampled rows, rich in hits. Any-hit rate of the full collection: about 4.6%.

`CCOC(=O)N1CCN(C2=C(NS(=O)(=O)c3ccccc3)C(=O)c3ccccc3C2=O)CC1` gave OX1R antag-1 67.6*, TAAR1 ag 10.0, CHO parental Ca -29.7, OX1R antag-2 -26.8, TAAR1 antag -31.4 and GPR7 antag -9.4.
For COc1cc(Cl)ccc1OCc1cc(C(=O)N2C[C@H]3CC[C@H]2C3)no1 the results were OX1R antag-1 11.4, TAAR1 ag 2.6, CHO parental Ca -9.4, OX1R antag-2 -16.2, TAAR1 antag -7.2 and GPR7 antag -14.0.
Cc1cc(C)cc(NC(=S)N2CCN(c3ncc(C(F)(F)F)cc3Cl)CC2)c1 was read as OX1R antag-1 4.0, TAAR1 ag 4.2, CHO parental Ca -25.1, OX1R antag-2 -0.8, TAAR1 antag -12.5 and GPR7 antag -5.7.
For CCC(C)NC(=O)c1cc(-c2ccc(OC)cc2)on1 (stereo unspecified) the results were OX1R antag-1 10.5, TAAR1 ag 8.3, CHO parental Ca -3.8, OX1R antag-2 4.1, TAAR1 antag -17.9 and GPR7 antag -9.0.
For N#Cc1c(N)nc2c(c1-c1ccccc1)CCCC2 the results were OX1R antag-1 7.0, TAAR1 ag 41.4*, CHO parental Ca -10.1, OX1R antag-2 -16.4, TAAR1 antag -15.8 and GPR7 antag -5.7.
Screening CC1(C(=O)NS(=O)(=O)c2cccc(OC(F)F)c2)CCN1C(=O)C/C=C/c1ccccc1 (stereo unspecified) returned TAAR1 ag -0.5 and TAAR1 antag 7.5.
`CCN(CC)CC(O)COc1ccccc1C(=O)CCc1ccccc1` (stereo unspecified) gave OX1R antag-1 -2.1, TAAR1 ag 1.6, CHO parental Ca -25.6, OX1R antag-2 -21.5, TAAR1 antag -1.3 and GPR7 antag 2.6.
`COc1ccc(CN(CCc2ccccc2)Cc2ccccc2)cc1OC` gave OX1R antag-1 60.1*, TAAR1 ag 18.4, CHO parental Ca -50.1, OX1R antag-2 -40.0, TAAR1 antag 12.1 and GPR7 antag -5.5.
For Cc1ccc(NC(=O)C[n+]2ccn(C3=C([O-])c4ccccc4C3=O)c2)cc1 the results were OX1R antag-1 40.0, TAAR1 ag 43.2*, CHO parental Ca -2.2, OX1R antag-2 -6.7, TAAR1 antag 11.4 and GPR7 antag -24.8.
`Cc1ccc2nc(CN(C)C(=O)[C@H]3O[C@@H](n4cnc(C(N)=O)n4)[C@H](O)[C@@H]3O)[nH]c2c1` gave TAAR1 ag -0.2 and TAAR1 antag -5.4.
`O=C(NCCc1c[nH]c2ccccc12)c1ccc(-n2cnnn2)cc1` gave OX1R antag-1 26.7, TAAR1 ag 4.8, CHO parental Ca 5.3, OX1R antag-2 -7.7, TAAR1 antag 3.5 and GPR7 antag 2.6.
Screening CNC(=O)c1cc(Oc2ccc(NC(=O)c3[nH]c(-c4ccccc4)c4c3C(=O)N(C)C4=O)cc2)ccn1 returned TAAR1 ag 1.8 and TAAR1 antag -17.5.
Screening O=C(NC(Cc1ccccc1)C(=O)O)c1ccccc1 (stereo unspecified) returned OX1R antag-1 6.9, TAAR1 ag 3.0, CHO parental Ca -5.1, OX1R antag-2 -5.2, TAAR1 antag -3.5 and GPR7 antag 2.1.
Cc1ccc(C)c(OCCCNCc2ccccc2)c1 was read as OX1R antag-1 5.1, TAAR1 ag 16.1, CHO parental Ca -21.6, OX1R antag-2 -11.6, TAAR1 antag -23.4 and GPR7 antag -5.2.
For N=c1c(C(=O)NCC2CCCO2)cc2c(=O)n3ccccc3nc2n1Cc1ccc(F)cc1 (stereo unspecified) the results were OX1R antag-1 54.5*, TAAR1 ag -1.2, CHO parental Ca 9.5, OX1R antag-2 -27.7, TAAR1 antag -8.0 and GPR7 antag 9.3.
`COC(=O)C1=C(C(=O)OC)C2CCCC1C1N=NN(c3ccccc3)C21` (stereo unspecified) gave TAAR1 ag 0.2 and TAAR1 antag -2.8.
`CCOc1ccc(CCNC(=O)CS(=O)Cc2nc(-c3ccccc3Cl)oc2C)cc1OCC` (stereo unspecified) gave OX1R antag-1 72.1*, TAAR1 ag -1.1, CHO parental Ca -25.5, OX1R antag-2 17.6, TAAR1 antag -18.8 and GPR7 antag -11.8.
For CC(=O)Nc1ccc(NC(=O)c2nc(S(=O)(=O)Cc3ccccc3)ncc2Cl)cc1 the results were OX1R antag-1 23.1, TAAR1 ag 1.2, CHO parental Ca 13.8, OX1R antag-2 15.0, TAAR1 antag 4.4 and GPR7 antag 2.9.
`CN(C)CCOC(C1CCCCC1)C1CCCCC1` gave OX1R antag-1 6.7, TAAR1 ag 25.8, CHO parental Ca -9.4, OX1R antag-2 -25.7, TAAR1 antag -12.9 and GPR7 antag 34.1*.
Screening COc1ccccc1NC(=O)COC(=O)c1cc(C)oc1C returned OX1R antag-1 18.2, TAAR1 ag 2.5, CHO parental Ca -37.8, OX1R antag-2 -0.9 and TAAR1 antag -1.6.
`CN(C)CCNC(=O)C(=O)NCC1OCCN1S(=O)(=O)c1cc(F)ccc1F` (stereo unspecified) gave OX1R antag-1 -0.8, TAAR1 ag 2.8, CHO parental Ca -13.3, OX1R antag-2 -10.0, TAAR1 antag -12.3 and GPR7 antag -6.7.
Cc1cc(=O)oc2cc(OCc3c(F)cccc3Cl)ccc12 was read as TAAR1 ag 0.5 and TAAR1 antag -27.6.
Nc1ncnc(Sc2ccccc2)c1[N+](=O)[O-] was read as OX1R antag-1 46.4*, TAAR1 ag 1.9, CHO parental Ca -2.6, OX1R antag-2 -8.3, TAAR1 antag -0.4 and GPR7 antag -9.3.
`C[C@@H]1CN([C@@H](C)CO)C(=O)CCCn2nncc2CO[C@@H]1CN(C)C(=O)NC1CCCCC1` gave TAAR1 ag 0.4 and TAAR1 antag 3.2.
Screening Cc1ccc(NC(=O)CSc2nc3nc(C)c(Br)cc3[nH]2)cc1F returned OX1R antag-1 44.6*, TAAR1 ag 11.6, CHO parental Ca -16.5, OX1R antag-2 -3.8, TAAR1 antag -29.1 and GPR7 antag -10.5.
Screening O=C(NCc1cccc(CNC(=O)C(=O)NCc2ccco2)c1)C(=O)NCc1ccco1 returned OX1R antag-1 4.8, TAAR1 ag 2.1, CHO parental Ca 32.5*, OX1R antag-2 13.9, TAAR1 antag -11.4 and GPR7 antag -0.9.
`O=[N+]([O-])c1cc(C(F)(F)F)ccc1N1CCN(CCO)CC1` gave OX1R antag-1 6.4, TAAR1 ag 4.1, CHO parental Ca -7.5, OX1R antag-2 5.3, TAAR1 antag 17.8 and GPR7 antag 0.5.
For O=Nc1ccc(Cl)cn1 the results were TAAR1 ag 3.8 and TAAR1 antag -9.9.
For O=C(Nc1ccc(F)cc1)Nc1ccc(NC(=O)c2ccccc2O)cc1 the results were OX1R antag-1 11.4, TAAR1 ag 41.1*, CHO parental Ca 16.4, OX1R antag-2 5.3, TAAR1 antag 57.6* and GPR7 antag 7.8.
